Rev-RRE block: disrupts HIV-1 Rev binding to RRE RNA; P05866; Rev peptide-RRE RNA binding, FRET; 0.79% of 97,000 active; inhibition, % at 8 µM;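 active = inhibition above the screen-wide mean plus 3 SD, cut at about 35% in these data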;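 note: 0% = median DMSO wells and 100% = median Neomycin B control wells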
Target sequence (P05866 whole entry, looked up): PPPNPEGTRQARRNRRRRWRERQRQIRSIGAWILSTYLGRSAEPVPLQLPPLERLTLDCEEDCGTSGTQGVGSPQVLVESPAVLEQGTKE
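assay system = Cy5-tagged RRE RNA duplex with fluorescein-tagged Rev peptide | incubation = 5 + 15 min at 25 °C | also added = labelled Rev peptide | measure = % inhibition of FRET ratio versus controls | benchmarks = DMSO wells as 0% and neomycin B wells as 100% inhibition | measured by = FRET fluorescence readout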
PLK1 kinase inh: inhibitors of human PLK1 kinase | recombinant PLK1 kinase, TR-FRET peptide phosphorylation | P53350 | inhibition, % at 10 µM | 0.53% of 97,000 active;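 active = inhibition of 50% or more in the single-concentration screen; inactive = inhibition below 50%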;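 note: 0% = DMSO max control and 100% = H-89 dihydrochloride min control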
F-actin modifier: cytoskeleton assembly modification. HUVEC TNFa F-actin phalloidin imaging, high content. AID 836. inhibition, % at 2 µM. 0.18% of 91,000 active;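 active = inhibition above the batch mean plus 3 SD and confirmed as a hit by visual image inspection, cut at about 30% in these data, passing the limit was not always enough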
FAK blocker: FAK (human) kinase inhibition; biochemical FAK kinase activity assay; inhibition, %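 (tested at 7 µM)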; 0.84% of 97,000 active; AID 727;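 note: 0% = DMSO and 100% = reference compound high control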
E-sel TNF inh: blocks E-selectin expression induced by TNF alpha; HUVEC TNFa-induced E-selectin immunofluorescence, high content; inhibition, % at 2 µM; 0.71% of 120,000 active;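 active = inhibition above the batch mean plus 3 SD, and confirmed as a hit on visual image review, cut at about 43% in these data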;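 note: 0% = TNF-stimulated DMSO wells and 100% = unstimulated control wells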
PLK1 PBD inh: inhibitors of human Plk1 polo box domain binding | 0.13% of 97,000 active | P53350 | inhibition, %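 (tested at about 20 µM)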 | Plk1 PBD phosphopeptide binding, fluorescence polarization; in the data active = inhibition above about 34%, passing the limit was not always enough
FAK inh conf: confirmation of human focal adhesion kinase (FAK) inhibitors. shares compounds with FAK blocker. FAK kinase biochemical inhibition assay. inhibition, % at 7 µM. 28% of 750 active. AID 794
Numbers without * were called inactive; u = inconclusive; x = no result shown. Most compounds without a hit are left out; they make up all but 2.2% or so of the library. Cut-off read from the data, not from the text of the source, unless noted: active = inhibition above about 19%; inactive = the rest.

SMILES	Rev-RRE block	PLK1 kinase inh	F-actin modifier	FAK blocker	E-sel TNF inh	PLK1 PBD inh	FAK inh conf
COc1ccccc1CNC(=O)C(=O)NCC(c1ccco1)N1CCOCC1 (stereo unspecified)	x	x	x	x	18	x	x
CCN1CCN(S(=O)(=O)c2ccc(Br)s2)CC1	4	-9	-7	0	-8	11	x
O=C(NCCC1=CCCCC1)c1ccc(=O)oc1	1	-6	-10	1	-8	11	x
Cc1cc(C)n(-c2nc(Nc3ccccc3)nc(-n3nc(C)cc3C)n2)n1	5	-12	-11	26*	6	2	9
CCSc1ncc(/C=N/Nc2ccccc2)n1C	-5	-13	5	3	8	1	x
CCOc1ccccc1-c1nc(-c2ccc(NC(=O)Cc3ccc(OC)cc3)cc2)no1	9	-9	38	25*	1	-9	8
Cc1cc(NC(=O)/C(C#N)=C/c2ccco2)n(-c2ccccc2)n1	x	x	x	x	-95	x	x
COC(=O)CSc1cc(C)nc2ccc(OC)cc12	7	1	0	19*	6	0	1
COc1ccc(N2C(=O)CC(Nc3ccc(C)cc3)C2=O)cc1 (stereo unspecified)	8	-5	-6	-1	25	-35	x
O=C(c1cccs1)[C@@H]1[C@@H]2C(=O)N(Cc3ccc4c(c3)OCO4)C(=O)[C@@H]2C2c3ccccc3C=CN21 (stereo partly specified)	20	-4	1	20*	20	-29	9
O=C(Nc1cccc(NC(=O)c2ccc(Br)o2)n1)c1ccc(Br)o1	1	-30	3	26*	-21	-9	12
CN(CC(=O)Nc1ccc(N2CCOCC2)cc1)CC(=O)Nc1ccccc1C#N	x	x	x	x	24	x	x
CC1CCCCN1C(=O)/C=C/c1ccccc1[N+](=O)[O-] (stereo unspecified)	x	x	x	x	-15	x	x
CC(=O)Nc1nc2n(n1)C(c1ccc(Cl)cc1)C=C(C)N2 (stereo unspecified)	8	7	-33	0	x	-39	x
Brc1ccc(-c2csc3ncnc(-n4nnc5ccccc54)c23)cc1	x	x	x	x	-15	x	x
COc1ccc(Br)cc1CN(C)CC(=O)Nc1ccccc1Cl	x	x	x	x	20	x	x
CCOc1c(Br)cc(CNc2ccc3c(c2)OCCO3)cc1OC	8	-13	23	1	8	-19	x
O=C(OCC(=O)N1CCN(C(=O)c2ccco2)CC1)c1cc(-c2ccc(Cl)c(Cl)c2Cl)nc2ccccc12	-2	-8	2	35*	-2	-24	19*
Cc1c(NC(=S)NC(NC(=O)C(C)(C)C)C(Cl)(Cl)Cl)c(=O)n(-c2ccccc2)n1C (stereo unspecified)	x	x	x	x	-3	x	x
CCOC(=O)Cc1csc(NC(=O)c2ccc(S(=O)(=O)N3CCOCC3)cc2)n1	x	x	x	x	34	x	x
Cc1n[nH]c(C)c1CCCOc1ccccc1	1	0	6	50*	x	11	3
CSc1nc2ccc3nc(NC(=O)c4cccs4)sc3c2s1	8	-21	14	40*	26	-2	26*
COc1cc2c(cc1NC(=O)c1cccc(S(=O)(=O)N(C)C)c1)oc1ccccc12	x	x	x	x	-3	x	x
C=CCN1C(=O)/C(=C2/C(=O)N(CC(=O)O)c3ccccc32)S/C1=N/c1nccs1	-37	-17	-9	22*	0	4	10
Cc1nc2c(ccc3nc(NC(=O)c4ccc5c(c4)OCCO5)sc32)s1	-1	-45	-87	24*	u	15	14
SMILES	Rev-RRE block	PLK1 kinase inh	F-actin modifier	FAK blocker	E-sel TNF inh	PLK1 PBD inh	FAK inh conf
CC(C)(Oc1ccc(Cl)cc1)C(=O)N/N=C/c1cn[nH]c1-c1ccccc1	7	-5	10	1	-9	4	x
CCc1c(C)sc(NC(=O)C2CC2c2ccccc2)c1C(N)=O (stereo unspecified)	4	-3	0	35*	21	31	17
COc1ccc(OC)c(NS(=O)(=O)Cc2ccccc2)c1	6	-7	-7	46*	7	4	32*
O=C(CNC(=O)c1ccco1)NCC(=O)OCc1ccc(Cl)cc1	3	-3	4	39*	12	2	1
N/C(=N\OC(=O)c1cccc2ccccc12)c1cccc([N+](=O)[O-])c1	-1	-6	-29	28*	-24	-9	7
Cc1cccc(-c2nc(CS(=O)CC(=O)N3CCc4ccccc4C3)c(C)o2)c1 (stereo unspecified)	7	-23	16	-4	-2	0	x
COc1cc(CN2C(=S)NC(C)(C)CC2(C)O)cc(OC)c1 (stereo unspecified)	x	x	x	x	-40	x	x
O=C(CSc1nc(-c2ccco2)cc(C(F)(F)F)n1)NCCc1ccccc1	4	-4	-1	2	11	-2	x

Assay outcomes deposited in PubChem by several laboratories.
